The source made the active and inactive calls. The rule behind the calls is not given here.
How the values were obtained:
Puccinia triticina [1] = experiment: Fungicidal activity against Puccinia triticina assessed as inhibition of disease development in compound treated leaf pieces at 200 ppm relative to untreated control (wheat-curative); type: functional
Outline: (§1)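 Curative wheat leaf-piece test against Puccinia triticina. Leaf pieces inoculated with spores first, then treated with formulated compound at 200, 60 or 20 ppm. Disease scored 3–9 days after inoculation as percent inhibition versus untreated controls. Values are the mean across replicates.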

Plasmopara viticola [2] = experiment: Fungicidal activity against Plasmopara viticola assessed as inhibition of disease development in compound treated leaf pieces at 60 ppm relative to untreated control (grapevine-preventative); type: functional
Outline: (§2)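 Preventative leaf-piece test on host tissue (tomato, vine, wheat or barley). Formulated compound applied at 200, 60 and 20 ppm before spore inoculation. Disease scored 3–9 days after inoculation, depending on the pathogen, as percent inhibition of disease development versus untreated controls. Values are the mean across replicates.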

Heliothis virescens = experiment: Insecticidal activity against Lepidoptera Heliothis virescens (tobacco budworm) assessed as mortality at 1000 ppm by leaf-disk assay; type: functional, organism-based
Outline: (§3)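 Leaf-disk assay at 1000 ppm, three replicates. Plates kept 5–9 days in controlled-environment cabinets. Mortality judged against untreated wells: 99 for significant mortality, 0 otherwise. Values are the mean of three; thiamethoxam and indoxacarb used as positive controls.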

Aphididae = experiment: Insecticidal activity against Aphididae (aphids) assessed as mortality at 1000 ppm by leaf-disk assay; type: functional, organism-based; outline: as §3
Puccinia triticina [3] = experiment: Fungicidal activity against Puccinia triticina assessed as inhibition of disease development in compound treated leaf pieces at 20 ppm relative to untreated control (wheat-curative); type: functional; outline: as §1
[4] = tested on: Blumeria graminis f. sp. tritici; experiment: Fungicidal activity against Blumeria graminis f. sp. tritici assessed as inhibition of disease development in compound treated leaf pieces at 200 ppm relative to untreated control (wheat-preventative); type: functional
Puccinia triticina [5] = experiment: Fungicidal activity against Puccinia triticina assessed as inhibition of disease development in compound treated leaf pieces at 60 ppm relative to untreated control (wheat-curative); type: functional; outline: as §1
Brassica napus [6] = experiment: Herbicidal activity against Brassica napus (oilseed rape) at 1.5 kg/ha preemergence treatment measured after 10 days by glasshouse test; type: functional; details: pre-emergence, 240 h
Outline: (§4)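 Glasshouse pre/postemergence test, each treatment in triplicate. Above-ground fresh weight measured 10 days after treatment. Result expressed as percent inhibition versus control, from 0 (no control) to 100 (complete control); glyphosate used as positive control.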

Fusarium graminearum = experiment: Fungicidal activity against Fusarium graminearum assessed as inhibition of mycelia growth at 2 ppm; type: functional, organism-based
Outline: (§5)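 Mycelial growth test in 96-well plates: compound incorporated into artificial growth medium at 2 ppm, two replicates per rate. Each well scored 99 for complete, 55 for partial or 0 for no inhibition. Values are the mean across replicates; azoxystrobin and prochloraz used as positive controls.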

Echinochloa crus-galli [7] = experiment: Herbicidal activity against Echinochloa crus-galli (barnyard grass) at 1.5 kg/ha postemergence treatment measured after 10 days by glasshouse test; type: functional; details: post-emergence, 240 h; outline: as §4
Alternaria solani [8] = experiment: Fungicidal activity against Alternaria solani assessed as inhibition of disease development in compound treated leaf pieces at 20 ppm relative to untreated control (tomato-preventative); type: functional; outline: as §2
Plasmopara viticola [9] = experiment: Fungicidal activity against Plasmopara viticola assessed as inhibition of disease development in compound treated leaf pieces at 200 ppm relative to untreated control (grapevine-preventative); type: functional; outline: as §2
Pyrenophora teres [10] = experiment: Fungicidal activity against Pyrenophora teres assessed as inhibition of disease development in compound treated leaf pieces at 20 ppm relative to untreated control (barley-preventative); type: functional; outline: as §2
Phytophthora infestans [11] = experiment: Fungicidal activity against Phytophthora infestans assessed as inhibition of disease development in compound treated leaf pieces at 60 ppm relative to untreated control (tomato-preventative); type: functional; outline: as §2
Phytophthora infestans [12] = experiment: Fungicidal activity against Phytophthora infestans assessed as inhibition of disease development in compound treated leaf pieces at 200 ppm relative to untreated control (tomato-preventative); type: functional; outline: as §2
Pythium dissimile = experiment: Fungicidal activity against Pythium dissimile assessed as inhibition of mycelia growth at 2 ppm; type: functional, organism-based; outline: as §5
Pyrenophora teres [13] = experiment: Fungicidal activity against Pyrenophora teres assessed as inhibition of disease development in compound treated leaf pieces at 60 ppm relative to untreated control (barley-preventative); type: functional; outline: as §2
Plasmopara viticola [14] = experiment: Fungicidal activity against Plasmopara viticola assessed as inhibition of disease development in compound treated leaf pieces at 20 ppm relative to untreated control (grapevine-preventative); type: functional; outline: as §2
Puccinia triticina [15] = experiment: Fungicidal activity against Puccinia triticina assessed as inhibition of disease development in compound treated leaf pieces at 60 ppm relative to untreated control (wheat-preventative); type: functional; outline: as §2
Brassica napus [16] = experiment: Herbicidal activity against Brassica napus (oilseed rape) at 1.5 kg/ha postemergence treatment measured after 10 days by glasshouse test; type: functional; details: post-emergence, 240 h; outline: as §4
[17] = tested on: Blumeria graminis f. sp. tritici; experiment: Fungicidal activity against Blumeria graminis f. sp. tritici assessed as inhibition of disease development in compound treated leaf pieces at 20 ppm relative to untreated control (wheat-preventative); type: functional
Parastagonospora nodorum [18] = experiment: Fungicidal activity against Phaeosphaeria nodorum assessed as inhibition of disease development in compound treated leaf pieces at 60 ppm relative to untreated control (wheat preventative); type: functional; outline: as §2
Puccinia triticina [19] = experiment: Fungicidal activity against Puccinia triticina assessed as inhibition of disease development in compound treated leaf pieces at 200 ppm relative to untreated control (wheat-preventative); type: functional; outline: as §2
Parastagonospora nodorum [20] = experiment: Fungicidal activity against Phaeosphaeria nodorum assessed as inhibition of disease development in compound treated leaf pieces at 20 ppm relative to untreated control (wheat preventative); type: functional; outline: as §2
Pyrenophora teres [21] = experiment: Fungicidal activity against Pyrenophora teres assessed as inhibition of disease development in compound treated leaf pieces at 200 ppm relative to untreated control (barley-preventative); type: functional; outline: as §2
Alternaria solani [22] = experiment: Fungicidal activity against Alternaria solani assessed as inhibition of disease development in compound treated leaf pieces at 60 ppm relative to untreated control (tomato-preventative); type: functional; outline: as §2
Uromyces viciae-fabae = experiment: Fungicidal activity against Uromyces viciae-fabae assessed as inhibition of mycelia growth at 100 ppm; type: functional, organism-based
Outline: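 Leaf-piece assay on bean at 100 ppm, with compound applied before spore inoculation and two replicates. Each well scored 99 for complete inhibition, 55 for partial and 0 for none; value is the mean score across replicates.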

Phytophthora infestans [23] = experiment: Fungicidal activity against Phytophthora infestans assessed as inhibition of mycelia growth at 200 ppm; type: functional, organism-based
Puccinia triticina [24] = experiment: Fungicidal activity against Puccinia triticina assessed as inhibition of disease development in compound treated leaf pieces at 20 ppm relative to untreated control (wheat-preventative); type: functional; outline: as §2
Echinochloa crus-galli [25] = experiment: Herbicidal activity against Echinochloa crus-galli (barnyard grass) at 1.5 kg/ha preemergence treatment measured after 10 days by glasshouse test; type: functional; details: pre-emergence, 240 h; outline: as §4
Phytophthora infestans [26] = experiment: Fungicidal activity against Phytophthora infestans assessed as inhibition of disease development in compound treated leaf pieces at 20 ppm relative to untreated control (tomato-preventative); type: functional; outline: as §2
Triticum aestivum = experiment: Phytotoxicity against Triticum aestivum (wheat) plant at 200 ppm; type: organism-based; details: in vivo
Alternaria solani [27] = experiment: Fungicidal activity against Alternaria solani assessed as inhibition of mycelia growth at 2 ppm; type: functional, organism-based; outline: as §5
Alternaria solani [28] = experiment: Fungicidal activity against Alternaria solani assessed as inhibition of disease development in compound treated leaf pieces at 200 ppm relative to untreated control (tomato-preventative); type: functional; outline: as §2
[29] = tested on: Blumeria graminis f. sp. tritici; experiment: Fungicidal activity against Blumeria graminis f. sp. tritici assessed as inhibition of disease development in compound treated leaf pieces at 60 ppm relative to untreated control (wheat-preventative); type: functional

`CSc1nc(NCc2cc(-c3ccccc3)no2)nc(NC(C)C)n1` was tested, and the inhibition at 200 ppm (Puccinia triticina [1]) was 100%, the inhibition at 60 ppm (Plasmopara viticola [2]) was 0% and the mortality (Heliothis virescens) was “inactive”. For the same compound, the mortality (Aphididae) was “inactive”, the inhibition at 20 ppm (Puccinia triticina [3]) was 70% and the inhibition at 200 ppm [4] was 70%. The inhibition at 60 ppm (Puccinia triticina [5]) was 100%, the inhibition at 1500 g/ha (Brassica napus [6]) was 33.1% and the inhibition (Fusarium graminearum) was “inactive”. For the same compound, the inhibition at 1500 g/ha (Echinochloa crus-galli [7]) was 14.3%, the inhibition at 20 ppm (Alternaria solani [8]) was 0% and the inhibition at 200 ppm (Plasmopara viticola [9]) was 0%. For the same compound, the inhibition at 20 ppm (Pyrenophora teres [10]) was 0%, the inhibition at 60 ppm (Phytophthora infestans [11]) was 0% and the inhibition at 200 ppm (Phytophthora infestans [12]) was 0%. The inhibition (Pythium dissimile) was “inactive”, the inhibition at 60 ppm (Pyrenophora teres [13]) was 0% and the inhibition at 20 ppm (Plasmopara viticola [14]) was 0%. The inhibition at 60 ppm (Puccinia triticina [15]) was 70%, the inhibition at 1500 g/ha (Brassica napus [16]) was 100% and the inhibition at 20 ppm [17] was 0%. For the same compound, the inhibition at 60 ppm (Parastagonospora nodorum [18]) was 70%, the inhibition at 200 ppm (Puccinia triticina [19]) was 100% and the inhibition at 20 ppm (Parastagonospora nodorum [20]) was 0%. For the same compound, the inhibition at 200 ppm (Pyrenophora teres [21]) was 0%, the inhibition at 60 ppm (Alternaria solani [22]) was 0% and the inhibition (Uromyces viciae-fabae) was “Active”. For the same compound, the inhibition (Phytophthora infestans [23]) was “inactive”, the inhibition at 20 ppm (Puccinia triticina [24]) was 0% and the inhibition at 1500 g/ha (Echinochloa crus-galli [25]) was 37.6%. For the same compound, the inhibition at 20 ppm (Phytophthora infestans [26]) was 0%, the Activity (Triticum aestivum) was “Toxic” and the inhibition (Alternaria solani [27]) was “inactive”. The inhibition at 200 ppm (Alternaria solani [28]) was 0% and the inhibition at 60 ppm [29] was 70%.

Source: ChEMBL document CHEMBL3046679, “Design, synthesis, and biological activities of arylmethylamine substituted chlorotriazine and methylthiotriazine compounds” (J Agric Food Chem, 2011)
